# Shown are actives, neighbours in structure and some others; about 2.2% of the full set was active somewhere.
# DENV2 CPE rescue: protects cells from dengue virus 2 cytopathic effect. DENV2-infected cells, cytopathic effect rescue, plate reader. CPE inhibition, % at 9.99 µM. 350,000 tested, 1.7% active; in the data active means CPE inhibition above about 20%, passing the limit was not always enough; inconclusive means no clear call, values can overlap the other calls; tested in BHK-21 cells;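 further: 0% = median of neutral control wells and 100% = median of positive control wells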
# Statin myotox sup: suppression of simvastatin myotoxicity; C2C12 myotubes + simvastatin, ATP luminescence, 48 h; scaled: DMSO 0, geranylgeraniol control 100; rescue of ATP level, % at 7.49 µM; 330,000 tested, 0.78% active;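 active means mean ATP rescue above about 67%, or every replicate alone reaching that limit, limit read from the data, passing the limit was not always enough; inconclusive means no clear call, values can overlap the other calls; inactive means mean under the limit and some replicate under it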;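 further: myotubes were challenged with 10 µM simvastatin during compound exposure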
# E-sel inducer: E-selectin induction on HUVECs. P16581. HUVEC E-selectin immunofluorescence imaging; normalized: neutral wells 0, TNF-alpha wells 100. activation, % at 7.58 µM. 260,000 tested, 0.37% active;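 active means mean E-selectin-positive cell signal at least 10% of the positive control, reached in at least 60% of replicates, without over 20% cell loss; inconclusive means no rule given, readout overlaps actives, possibly toxicity-flagged; inactive means the rest, including those meeting only one limit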
# Target sequence (P16581 whole entry, looked up): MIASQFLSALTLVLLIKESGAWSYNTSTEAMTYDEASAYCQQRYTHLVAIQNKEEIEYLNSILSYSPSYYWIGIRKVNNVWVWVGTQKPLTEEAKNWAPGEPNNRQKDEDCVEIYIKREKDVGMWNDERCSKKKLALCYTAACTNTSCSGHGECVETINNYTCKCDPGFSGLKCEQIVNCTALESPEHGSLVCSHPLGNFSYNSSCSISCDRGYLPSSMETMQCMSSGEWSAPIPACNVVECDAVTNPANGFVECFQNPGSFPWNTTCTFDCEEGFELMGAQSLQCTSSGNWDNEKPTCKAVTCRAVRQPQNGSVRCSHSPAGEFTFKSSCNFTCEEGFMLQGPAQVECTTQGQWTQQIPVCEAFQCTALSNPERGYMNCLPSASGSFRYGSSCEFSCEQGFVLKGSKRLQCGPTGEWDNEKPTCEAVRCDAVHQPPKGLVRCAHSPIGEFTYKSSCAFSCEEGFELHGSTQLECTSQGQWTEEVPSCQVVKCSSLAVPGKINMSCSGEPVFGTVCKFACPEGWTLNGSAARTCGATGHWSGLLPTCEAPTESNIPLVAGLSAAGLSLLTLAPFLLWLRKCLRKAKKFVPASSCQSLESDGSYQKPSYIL
#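 Test system: HUVEC | Signal: Immunofluorescence imaging | Read-out: Percent E-selectin-positive cells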
# Numbers without * were called inactive; ? = inconclusive; / = no result given.
SMILES,DENV2 CPE rescue,Statin myotox sup,E-sel inducer
C[C@H]1CN([C@@H](C)CO)C(=O)c2cccc(N(C)C)c2O[C@H]1CN(C)Cc1ccc(C(=O)Nc2ccccc2N)cc1,12,14,0
Cc1ccc(CNC(=O)CSc2nc3ccccc3c(=O)n2CC2CCCO2)cc1 (centres undefined),-5,-2,1
CSCCC(NC(=O)COc1ccccc1)C(=O)NCCOc1ccc(C)cc1 (centres undefined),4,12,/
CS(=O)(=O)c1ccccc1C(=O)Nc1nc2ccccc2[nH]1,-2,-7,13
C[C@@H]1CN([C@H](C)CO)C(=O)Cc2cc(NS(=O)(=O)c3ccc(Cl)cc3)ccc2O[C@H]1CN(C)S(=O)(=O)c1ccc(Cl)cc1,?,55,1
CC(C)NC(=O)N(C)C[C@@H]1Oc2c(cccc2N(C)C)C(=O)N([C@H](C)CO)C[C@H]1C,27*,-30,-2
C[C@H]1CCCCO[C@H](CN(C)C(=O)Nc2ccc(C(F)(F)F)cc2)[C@@H](C)CN([C@@H](C)CO)C(=O)c2cc(NC(=O)Cc3ccccc3)ccc2O1,14,/,0
CCCNC(=O)N[C@H]1CC[C@H](CC(=O)NC2CCC2)O[C@H]1CO,18,-11,0
COCC(=O)N1CC[C@@H]2[C@H](CO)Nc3ccc(C#Cc4ccccc4)cc3[C@@H]21,-10,-18,1
CO[C@@H]1CN(C)C(=O)c2ccc(NC(=O)c3cccc(F)c3)cc2OC[C@H](C)NC[C@H]1C,17,-9,0
O=C(NC1CCCC1)[C@H]1[C@H](CO)[C@H]2Cn3c(ccc(-c4ccc(F)cc4)c3=O)[C@@H]1N2Cc1cocn1,11,3,0
Cc1nc(C(=O)NC2CCOCC2)sc1C1(C)CC(c2ccccc2)=NO1 (centres undefined),-14,21,0
COc1ccc(S(=O)(=O)Nc2ccc3c(c2)C(=O)N([C@@H](C)CO)C[C@H](C)[C@H](CN(C)Cc2ccc(Cl)c(Cl)c2)OCCCC[C@@H](C)O3)cc1,-3,24,0
O=C(/C=C/c1ccccc1Cl)NCc1ccccc1,/,145*,/
C[C@@H]1CN([C@@H](C)CO)C(=O)c2cc(C#Cc3ccc(F)cc3)cnc2O[C@H]1CN(C)Cc1ccccn1,1,/,0
Cc1noc(C)c1NC(=O)Nc1ccc2c(c1)C(=O)N([C@@H](C)CO)C[C@@H](C)[C@@H](CN(C)CC1CC1)OCCCC[C@@H](C)O2,-5,/,0
O=C1C(Cl)=C(N2CCCC2)C(=O)N1c1ccc(F)cc1,10,7,0
COc1ccccc1N1CCN(Cc2nc3ccsc3c(=O)[nH]2)CC1,/,126*,/
CO[C@H]1CN(C)C(=O)c2cc(NS(=O)(=O)c3ccccc3)ccc2OC[C@@H](C)N(Cc2cccnc2)C[C@H]1C,-7,0,0
C[C@@H]1CN([C@@H](C)CO)C(=O)Cc2cc(NC(=O)Nc3cccc4ccccc34)ccc2O[C@@H]1CN(C)Cc1ccc(C(F)(F)F)cc1,?,98*,1
COCC(=O)Nc1ccc2c(c1)C(=O)N(C)C[C@H](OC)[C@@H](C)CN(Cc1ccccc1)[C@@H](C)CO2,26*,9,0
Cc1ccc(OCCNCc2ccccc2)c(C)c1,13,2,0
O=C(CCCCn1c(=O)c2ccccc2n(CC(=O)NC2CCCC2)c1=O)NC1CCCC1,/,81*,/
O=C(N[C@@H]1CC[C@H](CCn2cc(C3CCCCC3)nn2)O[C@H]1CO)c1cccnc1,4,0,0
CO[C@H]1CN(C)C(=O)c2cc(NC(=O)C3CCOCC3)ccc2OC[C@H](C)N(C)C[C@H]1C,-1,-5,0
SMILES,DENV2 CPE rescue,Statin myotox sup,E-sel inducer
C[C@@H]1CN([C@H](C)CO)C(=O)Cc2cc(NS(=O)(=O)c3cn(C)cn3)ccc2O[C@H]1CN(C)Cc1ccc(C(=O)Nc2ccccc2N)cc1,-2,/,0
C[C@H](O)C#Cc1cnc2c(c1)C(=O)N([C@H](C)CO)C[C@H](C)[C@@H](CN(C)Cc1cccc(F)c1)O2,-1,16,0
Cc1oc(C(C)(C)C)cc1C(=O)Nc1ccc2c(c1)OCO2,-7,-17,/
OCC[C@H]1C[C@@H](O)[C@H](O)[C@@]2(Cc3ccccc3CCO2)O1,23*,-4,0
O=C(C[C@H]1CC[C@@H]2[C@H](COC[C@H](O)CN2C(=O)Nc2ccc(Cl)cc2)O1)NC1Cc2ccccc2C1,2,11,0
Nc1ccc2c3c(cccc13)C(=O)N(c1ccccc1)C2=O,?,/,0
CCCC(=O)N1C[C@H]2[C@@H](c3ccccc31)[C@@H](CO)N2C(=O)Nc1ccc(F)cc1,28*,2,0
Cc1cc(C(=O)Nc2cccc3c2O[C@@H](CN(C)C(=O)Nc2ccc(C(F)(F)F)cc2)[C@@H](C)CN([C@@H](C)CO)C3=O)n(C)n1,-10,-39,0
O=S(=O)(Cc1ccccc1)N1CCCCN2[C@H](CO)[C@@H](c3ccc(-c4ccccc4)cc3)[C@H]2C1,-5,/,0
CN1c2ccc(-c3cccc(F)c3)cc2[C@H]2[C@H](CCN2C(=O)c2ccccc2F)[C@H]1CO,69*,19,-1
CC(C)CC#Cc1ccc([C@H]2[C@@H](CO)N3CCCCN(C(=O)c4ccc5c(c4)OCO5)C[C@H]23)cc1,-7,/,0
OC[C@H]1[C@H]2c3ccccc3NC[C@H]2N1CC1CCOCC1,21*,20,0
O=C(c1ccccc1F)N1CC(=O)N2[C@H](CO)[C@@H](c3ccc(-c4ccc(F)cc4)cc3)[C@H]2C1,-3,/,-1
O=C(Nc1ccc(Cl)cc1C(=O)NCc1cccnc1)c1ccc(Cl)cc1Cl,0,6,0
C[C@@H]1CCCCO[C@H](CN(C)C(=O)Nc2ccc(C(F)(F)F)cc2)[C@@H](C)CN([C@H](C)CO)C(=O)c2cc(NC(=O)C3CCCCC3)ccc2O1,0,-62,0
Nc1nc2c(ncn2[C@@H]2O[C@H](CNCc3ccc(F)c(N4CCOCC4)c3)[C@@H](O)[C@H]2O)c(=O)[nH]1,26*,-6,/
C[C@@H](C(=O)NCCc1ccccc1)N1C(=O)N2CCc3c([nH]c4ccccc34)[C@@]2(C)C1=O,37*,1,/
CN(C(=O)CSc1nnc(-c2cccs2)n1C1CC1)C1CCS(=O)(=O)C1 (centres undefined),37*,-3,/
CN1C(=O)c2cc(NC(=O)C3CCC3)ccc2OC[C@@H]2O[C@@H](CC(=O)NCCc3ccncc3)CC[C@@H]21,-6,/,0
COc1ccc(S(=O)(=O)N(C)C[C@@H]2OCCCC[C@@H](C)Oc3ccc(NC(=O)Nc4cccc5ccccc45)cc3C(=O)N([C@@H](C)CO)C[C@@H]2C)cc1,0,/,9
C[C@H](CO)N1C[C@H](C)[C@H](CN(C)S(=O)(=O)c2cccs2)OCCCC[C@H](C)Oc2ccc(N(C)C)cc2C1=O,/,43,0
Cc1noc(C)c1S(=O)(=O)N(C)C[C@H]1OCCCC[C@@H](C)Oc2ccc(NS(=O)(=O)c3ccc(Cl)cc3)cc2C(=O)N([C@H](C)CO)C[C@@H]1C,-13,/,0
C[C@@H]1CN([C@@H](C)CO)C(=O)Cc2cc(NC(=O)CCCCCC(=O)Nc3ccccc3N)ccc2O[C@H]1CN(C)Cc1ccccc1,0,?,0
COc1ccc(C#Cc2cnc3c(c2)C(=O)N([C@@H](C)CO)C[C@@H](C)[C@H](CN(C)C(=O)Nc2cccc(OC)c2)O3)cc1,/,112*,1
COc1ccc(-c2nc3c(C)cc(Br)cn3c2Cc2cccc(F)c2)cc1OC,89*,0,0
CSc1nc2nc3c(c(=O)n2[nH]1)CCCC3,/,119*,/
O=C(C1CCOCC1)N1C[C@@H]2[C@H](c3ccccc31)[C@H](CO)N2C(=O)Cc1ccccn1,?,-10,0
C[C@@H]1CN([C@@H](C)CO)C(=O)c2cccc(NS(=O)(=O)c3cccs3)c2O[C@@H]1CN(C)Cc1ccc(Cl)c(Cl)c1,14,-2,23
CCn1c(-c2ccc(-c3ccccc3)cc2)c[nH]c1=S,/,125*,/
CCOc1ccc(S(=O)(=O)NC2CCCC2)cc1,2,2,0

# From PubChem
